PKA-R1A act: activators of PKA-R1A holoenzyme, primary screen, biochemical, fluorescence polarization, Cy5-IP20, bovine R1A, mouse PKAc. PKA-R1A dissociation; scaled: DMSO 0%, 113 µM cGMP 100%. activation, % at 11.4 µM. 340,000 compounds, 0.083% hits. AID 504707, 2011;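 active = percent activation above the mean of all tested compounds plus 3 SD, cut at about 19% in these data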;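 also: higher means more PKAc released from R1A so a rise in polarization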
CRFBP-R2 block: antagonists of CRF-BP/CRF-R2 complex, primary screen, cell-based, HEK293, calcium dye fluorescence, uHTS | CRF-induced calcium fluorescence | inhibition, % at 11.8 µM | 350,000 compounds, 0.59% hits | AID 588475, 2011;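 active = inhibition of the ligand-induced calcium signal above about 50% at the single tested concentration, limit read from the data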
SIRT5 inh: SIRT5 desuccinylase inhibitors, primary screen, biochemical, fluorescence imaging, single point, set 5; Purified SirT5, succinyl-peptide AMC, trypsin-coupled fluorescence; 330,000 compounds, 1.1% hits; NAD-dependent protein deacylase sirtuin-5, mitochondrial (Homo sapiens), Q9NXA8; inhibition, % at 15 µM; in the data active = inhibition above about 15%; inconclusive = no clear call, values can overlap the other calls
PKA-R2B act: activators of PKA-R2B holoenzyme, primary screen, biochemical, fluorescence polarization, Cy5-IP20, human. cAMP-dependent protein kinase catalytic subunit beta (Homo sapiens) + cAMP-dependent …. PKA-R2B holoenzyme dissociation; R2B truncated from residue 108, S112A mutant; 0% DMSO only, 100% 113 µM cGMP. activation, % at 11.4 µM. 340,000 compounds, 0.079% hits. AID 504700, 2011;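 active = activation above a cutoff set at the mean over all compounds plus 3 SD, cut at about 18% in these data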;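 also: higher means more holoenzyme dissociation and a rise in polarization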
Target sequence (P31323 whole entry, looked up, other chains not shown, the tested form may be a part): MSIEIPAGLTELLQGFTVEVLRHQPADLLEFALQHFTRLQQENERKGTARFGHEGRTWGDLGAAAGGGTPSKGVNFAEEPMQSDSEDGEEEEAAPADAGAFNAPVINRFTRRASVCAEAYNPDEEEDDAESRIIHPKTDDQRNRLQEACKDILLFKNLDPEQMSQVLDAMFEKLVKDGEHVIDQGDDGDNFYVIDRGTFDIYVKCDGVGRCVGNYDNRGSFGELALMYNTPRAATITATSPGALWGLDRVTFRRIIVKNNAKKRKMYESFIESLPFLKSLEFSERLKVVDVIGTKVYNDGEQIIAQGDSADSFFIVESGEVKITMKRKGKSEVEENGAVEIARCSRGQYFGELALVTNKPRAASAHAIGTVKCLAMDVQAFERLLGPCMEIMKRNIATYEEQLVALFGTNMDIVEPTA
S100A4 MyoIIA: inhibitors of S100A4-myosin IIA peptide binding, primary screen, biochemical, fluorescence polarization, TAMRA-MyoIIA peptide | Protein S100-A4 (Homo sapiens), P26447 | inhibition, % at 10.7 µM | 360,000 compounds, 0.14% hits;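 active = mean inhibition of at least 70% across replicates, with every replicate also reaching that level; inconclusive = mean inhibition reaches 70% but some replicates fall short; inactive = mean inhibition below 70%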
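Test system: S100A4 monomer protein; Medium: HEPES pH 7.2 with CaCl2, KCl, NaCl, DTT, Triton; Probe or stimulus: TAMRA-labelled myosin IIA heavy-chain peptide probe, 5 nM; Doses: one dose per compound; Times: polarization read 5 min after assay mix addition, stable 5–60 min; Benchmarks: neutral control DMSO, positive control TFP.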
An asterisk follows results filed as active; u = inconclusive; x = no result shown; ! = a repeat was not active. Shown are actives, neighbours in structure and some others; about 1.5% of the full set was active somewhere.

SMILES	PKA-R1A act	CRFBP-R2 block	SIRT5 inh	PKA-R2B act	S100A4 MyoIIA
CC#CCCCC(=O)Nc1ccccc1C(=O)O	-10	63*	x	0	x
C[C@@H]1CCCCO[C@H](CN(C)C(=O)C2CCCCC2)[C@H](C)CN([C@@H](C)CO)C(=O)c2cc(NC(=O)Nc3ccc(F)cc3)ccc2O1	x	x	16*	x	-2
O=C(NCc1ccccc1)C1=C[C@H](c2ccccc2)C[C@H](OCc2ccc(CO)cc2)O1	1	83*	1	-1	43
Cc1ccccc1-c1ccc([C@H]2[C@H](CO)N3CCCCN(S(=O)(=O)c4ccc(F)cc4)C[C@@H]23)cc1	x	x	21*	x	x
CC1CCN(C(=O)c2[nH]cnc2C(=O)N[C@@H](C)C(=O)OC(C)(C)C)CC1	6	54*	x	2	9
C[C@@H]1CN([C@@H](C)CO)C(=O)c2cc(-c3cccnc3)cnc2O[C@H]1CN(C)C(=O)Nc1ccc2c(c1)OCO2	x	x	32*	x	-8
COc1ccc(NC(=O)N(C)C[C@H]2Oc3ccc(NS(=O)(=O)c4ccc(Cl)cc4)cc3C(=O)N([C@H](C)CO)C[C@H]2C)cc1	x	x	2	x	-7
CC/C(=C\C1CCCCC1)C(NP(=O)(c1ccccc1)c1ccccc1)c1ccccc1 (stereo not drawn)	-1	-12	22*	-15	0
COc1cccc(C(=O)N2C[C@H]3[C@@H](c4ccccc42)[C@H](CO)N3Cc2ccccc2Cl)c1	x	x	4	x	2
COc1ccc(S(=O)(=O)Nc2ccc3c(c2)C(=O)N([C@@H](C)CO)C[C@H](C)[C@@H](CN(C)C(=O)Nc2cccc4ccccc24)O3)cc1	x	x	2	x	-1
COc1cccc2c1C(=O)c1c(O)c3c(c(O)c1C2=O)C[C@@](O)(C(=O)CO)C[C@@H]3OC1CC(N)C(O)C(C)O1 (stereo partly drawn)	6	-124	x	-14	187*
CN1C(=O)c2cc(NC(=O)C3CCOCC3)ccc2OC[C@@H]2O[C@@H](CC(=O)O)CC[C@@H]21	x	x	2	x	6
O=C(N[C@H]1CC[C@H](CCNC(=O)C2CCCC2)O[C@H]1CO)c1ccccn1	x	x	4	x	-1
Cc1cc(C(=O)Nc2cccc3c2O[C@H](CN(C)S(=O)(=O)c2ccc(F)cc2)[C@@H](C)CN([C@@H](C)CO)C3=O)n(C)n1	x	x	1	x	-3
Cc1ccc(S(=O)(=O)N(C)C[C@H]2Oc3c(NC(=O)Nc4ccc5c(c4)OCO5)cccc3C(=O)N([C@@H](C)CO)C[C@H]2C)cc1	x	x	15*	x	1
C[C@H]1CN([C@@H](C)CO)C(=O)c2cccc(NC(=O)C3CC3)c2O[C@@H]1CN(C)Cc1ccc2c(c1)OCO2	x	x	3	x	122*
Cc1nn(CC(N)=O)c(=O)c2ccccc12	-7	-1	x	1	x
CCCNC(=O)COc1ccc2c(=O)c(Oc3ccccc3F)coc2c1	-3	7	-10	1	-1
COc1ccc(S(=O)(=O)N(C)C[C@@H]2Oc3c(NC(=O)c4ccncc4)cccc3C(=O)N([C@@H](C)CO)C[C@H]2C)cc1	x	x	17*	x	-4
CCC(=O)c1ccc(OCC(=O)Nc2cccc(S(=O)(=O)N(C)c3ccccc3)c2)cc1	-2	2	1	-2	-3
Cc1ccc(S(=O)(=O)Nc2ccc3c(c2)C(=O)N([C@H](C)CO)C[C@@H](C)[C@@H](CN(C)S(=O)(=O)c2ccccc2)OCCCC[C@@H](C)O3)cc1	x	x	21*	x	-8
COc1ccc(S(=O)(=O)N(C)C[C@H]2OCCCC[C@H](C)Oc3ccc(NC(=O)Nc4ccc(F)cc4)cc3C(=O)N([C@H](C)CO)C[C@H]2C)cc1	8	1	17*!	-10	-17
O=S(=O)(Nc1cc(Cl)ccc1-n1cncn1)c1cc(Br)ccc1Br	1	30	-1	11	-4
O=C(C[C@H]1CC[C@H]2[C@@H](COC[C@H](O)CN2C(=O)c2cccnc2)O1)NCc1ccc(-c2ccccc2)cc1	x	x	-1	x	-34
O=C(C[C@H]1CC[C@@H](NC(=O)c2ccccc2)[C@H](CO)O1)NCCc1ccncc1	x	x	32*	x	28
COC(=O)C1=C/C=C\CN(C(c2ccccc2)c2ccccc2)/C=C\1C(=O)OC	10	52*	-4	-4	-6
CCOC(=O)c1nnn(-c2ccc([N+](=O)[O-])cc2)c1C	9	23	-8	1	3
Cc1ccc(S(=O)(=O)N[C@H]2C=C[C@@H](CC(=O)NC3CCCCC3)O[C@@H]2CO)cc1	x	x	4	x	95*
Cc1[nH]c(=O)[nH]c(=O)c1S(=O)(=O)NCCc1ccc(S(N)(=O)=O)cc1	3	9	x	1	x

Assay outcomes deposited in PubChem by several laboratories.
